# An excerpt weighted towards active compounds, which were near 4% of everything screened.
# KCNK9 inh: inhibitors of human KCNK9 two-pore domain potassium channel; HEK293 KCNK9, FluxOR thallium flux fluorescence; stronger effect = lower value; B-score at 10 µM; hit rate 1.2% among 310,000; AID 488922; Q9NPC2;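 active means ratio B-score over 3 SD below the library mean, with starting fluorescence within 5 SD of its mean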;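 further: negative B-score means less thallium flux so channel inhibition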
# hERG protect: compounds protecting human hERG from proarrhythmic drug block. CHO-hERG, FluxOR thallium flux, dofetilide IC70 present. activation (rescue from dofetilide block), less the hit threshold, % at 10 µM. AID 1511. hit rate 0.51% among 310,000;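 active means activation above the mean of controls blocked by dofetilide plus 5 SD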;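 further: thallium influx through hERG after potassium depolarization seen as dye fluorescence rise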
# PHOSPHO1 inh: PHOSPHO1 (human) inhibition | recombinant PHOSPHO1, absorbance phosphatase assay | inhibition, % at 13.3 µM | hit rate 1.1% among 290,000 | AID 1565 | Q8TCT1; in the data active means inhibition above about 60%
# Target sequence (Q8TCT1 whole entry, looked up): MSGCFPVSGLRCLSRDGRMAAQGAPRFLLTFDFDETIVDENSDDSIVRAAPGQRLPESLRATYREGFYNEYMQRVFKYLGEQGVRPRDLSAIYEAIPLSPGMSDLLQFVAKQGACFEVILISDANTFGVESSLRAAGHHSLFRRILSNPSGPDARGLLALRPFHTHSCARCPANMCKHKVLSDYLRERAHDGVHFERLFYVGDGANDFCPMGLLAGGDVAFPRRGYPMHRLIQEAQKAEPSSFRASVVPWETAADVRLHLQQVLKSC
# KCNQ1 inh: human KCNQ1 channel inhibition; P51787; CHO-K1 KCNQ1, FluxOR thallium flux fluorescence; stronger effect = higher value; B-score at 10 µM; hit rate 1.3% among 310,000;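 active means compounds whose thallium flux B-score, printed positive for inhibition, exceeds three library SD while starting fluorescence stays within three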;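 further: channel opened by potassium depolarization with thallium stimulus after 20 min compound exposure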
# KCNQ1 act: potentiators or activators of human KCNQ1 potassium channel; P51787; CHO-K1 KCNQ1, thallium flux FluxOR fluorescence; stronger effect = higher value; B-score at 10 µM; hit rate 0.35% among 310,000; AID 2648;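 active means fluorescence ratio B-score, a plate-corrected score, at least three library SD, with initial intensity B-score within 5 SD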
#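 Test system: CHO-K1 cells stably expressing KCNQ1 / Medium: assay buffer / Also added: depolarizing K+/Tl+ stimulus, K2SO4 and Tl2SO4 each 12.5 mM in 5x stock / Incubation: 90 min dye loading and 20 min compound exposure, both at room temperature / Signal: thallium influx via FluxOR fluorescence, kinetic imaging / Evaluation: B score of baseline-normalized fluorescence ratio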
# KCNK3 block: human KCNK3 channel inhibition, primary screen; O14649; CHO-KCNK3 thallium flux, FluxOR fluorescence; stronger effect = lower value; B-score at 10 µM; hit rate 0.84% among 340,000;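 active means B-score under library mean minus 4 SD, starting fluorescence ratio at most library mean plus 5 SD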;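 further: more negative B-score means stronger inhibition of thallium flux through KCNK3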
# * marks the source's active call; other numbers are inactive results; i = inactive; · = no result shown.
SMILES,KCNK9 inh,hERG protect,PHOSPHO1 inh,KCNQ1 inh,KCNQ1 act,KCNK3 block
O=C(NCC(c1cccs1)N1CCOCC1)c1ccccc1NS(=O)(=O)c1ccc(Cl)c([N+](=O)[O-])c1 (stereo unspecified),i,-13,-2,13*,i,i
COc1ccc(N2CCN(C(=O)CSc3ccc([N+](=O)[O-])cc3)CC2)cc1,i,-3,48,8*,i,i
O=C1OC(c2ccc3c(c2)OCO3)N(C(=O)c2ccc(Cl)c(Cl)c2)c2ccccc21 (stereo unspecified),-7.5*,-7,1,i,i,i
COc1ccc(C(C(=O)NCc2ccccc2)N(Cc2cccnc2)C(=O)c2snc(C(N)=O)c2N)cc1OC (stereo unspecified),i,-21,49,i,i,i
Cc1nc2c(cnn2-c2ccccc2)c(=O)[nH]1,i,-11,18,i,i,i
Cc1ccc(S(=O)(=O)Cc2ccc(C(=O)N3CCN(c4cccc(C)c4C)CC3)o2)cc1,-8.1*,-15,2,i,i,i
CC(=O)Nc1ccc(NC(=O)CSc2nc3ccccc3nc2N2CCC(C)CC2)cc1,i,-10,-6,i,i,i
CCOC(=O)Cn1c(=O)oc2cc(S(=O)(=O)N3CCCc4ccccc43)ccc21,i,-11,-21,i,i,i
CNc1cccccc1=S,i,-7,76*,i,i,i
COc1ccc(S(=O)(=O)Nc2cc3c(C(C)=O)c(C)oc3c3ccccc23)cc1,-7.3*,-11,3,i,i,i
COc1ccc(C(=O)CC(=O)C(=O)Nc2ccccc2Cl)cc1,i,13*,16,i,i,i
Cc1onc(-c2ccccc2)c1C(=O)NC(=S)Nc1sc2c(c1C#N)CCC(C)C2 (stereo unspecified),i,15*,24,i,21*,i
COc1cc(CNCCCN2CCOCC2)c(Br)cc1OCC(=O)Nc1ccccc1C,i,-9,23,i,i,i
Cc1ccccc1CN(c1ccc(C(=O)NCCC2=CCCCC2)cc1)S(C)(=O)=O,i,-4,30,i,i,i
N#Cc1c2n(c(=S)n(-c3ccccc3)c1=O)CCCCC2,i,-1,64*,i,i,i
Cc1ccc(-c2csc(NC(=O)c3cccc(S(=O)(=O)N4CCN(C)CC4)c3)n2)cc1,i,-4,14,i,i,i
O=C(NCC1CCCO1)c1cc2c([nH]c3ccccc32)c(-c2cccc(Br)c2)n1 (stereo unspecified),i,-40,40,11*,i,i
COc1ccc(N2CCN(c3oc(-c4ccco4)nc3C#N)CC2)cc1,i,-12,7,i,i,i
Cc1ccc(NN2C(=O)C=C(c3ccccc3)C2=O)cc1,i,-6,61*,i,i,·
O=C(Cn1nnc(-c2ccccc2F)n1)NCc1ccco1,i,-22,66*,i,i,i
COC(=O)c1ccc2c(CCO)c[nH]c2c1,i,-6,-2,i,i,i
CC[n+]1c(/C=C/N(C)c2ccccc2)oc2ccc(F)cc21,i,-17,10,i,i,i
Cc1c(NC(=S)NC(=O)c2sc3ccccc3c2Cl)cccc1C(=O)O,i,0,8,i,i,i
O=C(CSC1=Nc2ccccc2C2=NC(CC(=O)NCc3ccco3)C(=O)N12)NCC1CCCO1 (stereo unspecified),i,-14,31,i,i,i
Clc1ccccc1-c1ncc(-c2ccccc2)o1,i,-8,14,i,i,i
Cc1cc(C)nc(SSc2nc(C)cc(C)n2)n1,i,5.6*,-44,i,i,i
CC1=C/C(=N\Nc2ccccc2[N+](=O)[O-])CC(C)(C)C1,i,-5,-2,7*,i,i
COc1ccc(OC)c(C(c2nnnn2Cc2ccco2)N2CCN(C)CC2)c1 (stereo unspecified),i,-9,41,i,i,i
CS(=O)(=O)c1ccc(C(=O)OCc2nnc(-c3ccccc3)o2)cc1[N+](=O)[O-],i,-17,11,i,21*,i
